Laboratory results from ChEMBL document CHEMBL1153349, “3-Hydroxy-4-oxo-4H-pyrido[1,2-a]pyrimidine-2-carboxylates--a new class of HIV-1 integrase inhibitors” (Bioorg Med Chem Lett, 2009).

How the values were obtained:
[1] = test system: Human immunodeficiency virus 1; test: Antiviral activity against HIV1 3B infected in human MT4 cells after 3 days by ELISA in presence of 10% fetal bovine serum; format: functional; settings: Human immunodeficiency virus 1, 3B, MT4, 72 h; read-out: CIC95
Procedure, shortened: (§1)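 HIV-1 infection spread was measured in cell culture (spread assay) under low-serum (10% fetal bovine serum) or high-serum (50% normal human serum) conditions.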

[2] = test system: Human immunodeficiency virus 1; test: Antiviral activity against HIV1 3B infected in human MT4 cells after 3 days by ELISA in presence of 50% normal human serum; format: functional; settings: Human immunodeficiency virus 1, 3B, MT4, 72 h; read-out: CIC95; procedure, shortened: as §1
[3] = biological target: Human immunodeficiency virus type 1 integrase (Human immunodeficiency virus 1, UniProt Q7ZJM1); test: Inhibition of HIV1 recombinant integrase strand transfer activity
[4] = test system: MT4; test: Cytotoxicity against human MT4 cells assessed as morphological changes up to 50 uM after 4 days; format: cell-based; settings: mt4, 96 h
[5] = test system: Rattus norvegicus; test: AUC in rat plasma at 3 mg/kg, iv and po; format: ADME, organism-based; design: dose 3 mg/kg, route oral; settings: in vivo
Procedure, shortened: (§2)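 Rats were dosed at 3 mg/kg both intravenously and orally, and the plasma PK profile was obtained. Parameters were AUC, plasma half-life and oral bioavailability (F%). Plasma clearance was taken from the IV dose.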

[6] = Half life in rat plasma at 3 mg/kg, iv and po; format: ADME, organism-based; design: dose 3 mg/kg, route oral; procedure, shortened: as §2
[7] = Plasma clearance in rat at 3 mg/kg, iv; format: ADME, organism-based; design: dose 3 mg/kg, route intravenous; procedure, shortened: as §2
[8] = Oral bioavailability in rat at 3 mg/kg; format: ADME, organism-based; settings: in vivo; procedure, shortened: as §2

Human immunodeficiency virus type 1 integrase, sequence (Q7ZJM1 whole entry): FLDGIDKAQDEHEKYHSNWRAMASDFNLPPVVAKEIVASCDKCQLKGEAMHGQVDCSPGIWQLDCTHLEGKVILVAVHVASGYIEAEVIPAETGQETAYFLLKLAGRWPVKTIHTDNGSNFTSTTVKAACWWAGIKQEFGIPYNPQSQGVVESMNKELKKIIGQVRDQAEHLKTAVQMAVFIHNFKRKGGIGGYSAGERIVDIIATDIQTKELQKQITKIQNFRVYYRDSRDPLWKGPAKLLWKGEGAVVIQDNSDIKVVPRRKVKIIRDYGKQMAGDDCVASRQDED

Compound: CCN(C(=O)c1ccncc1)c1cccn2c(=O)c(O)c(C(=O)NCc3ccc(F)cc3)nc12
- IC95 [1]: > 1 µM
- IC95 [2]: > 1 µM
- IC50 [3]: 0.05 µM
- Activity [4]: Non-toxic

Compound: CCN(C(=O)c1ccccn1)c1cccn2c(=O)c(O)c(C(=O)NCc3ccc(F)cc3)nc12
- IC95 [1]: 0.25 µM
- IC95 [2]: 1 µM
- IC50 [3]: 0.021 µM
- Activity [4]: Non-toxic

Compound: CCN(C(=O)C(=O)N1CCCC1)c1cccn2c(=O)c(O)c(C(=O)NCc3ccc(F)cc3)nc12
- IC95 [1]: 0.031 µM
- IC95 [2]: 1 µM
- IC50 [3]: 0.021 µM
- Activity [4]: Non-toxic

Compound: O=C(NCc1ccc(F)cc1)c1nc2c(CN3CCOCC3)cccn2c(=O)c1O
- IC50 [3]: 0.17 µM

Compound: CC(=O)N1CCN(Cc2cccn3c(=O)c(O)c(C(=O)NCc4ccc(F)cc4)nc23)CC1
- IC50 [3]: 0.185 µM

Compound: O=C(NCc1cccn2c(=O)c(O)c(C(=O)NCc3ccc(F)cc3)nc12)c1ccccc1
- IC50 [3]: 0.024 µM

Compound: CN(C)C(=O)C(=O)N(C)c1cccn2c(=O)c(O)c(C(=O)NCc3ccc(F)cc3)nc12
- IC95 [1]: 0.125 µM
- IC95 [2]: 0.5 µM
- IC50 [3]: 0.026 µM
- Activity [4]: Non-toxic

Compound: CCN(CC)C(=O)C(=O)N(CC)c1cccn2c(=O)c(O)c(C(=O)NCc3ccc(F)cc3)nc12
- IC95 [1]: 0.062 µM
- IC95 [2]: 0.125 µM
- IC50 [3]: 0.019 µM
- Activity [4]: Non-toxic

Compound: CCN(C(=O)C(=O)N1CCN(C)CC1)c1cccn2c(=O)c(O)c(C(=O)NCc3ccc(F)cc3)nc12
- IC95 [1]: 0.125 µM
- IC95 [2]: 0.5 µM
- IC50 [3]: 0.021 µM
- Activity [4]: Non-toxic

Compound: CNc1cccn2c(=O)c(O)c(C(=O)NCc3ccc(F)cc3)nc12
- IC50 [3]: 0.13 µM

Compound: O=C(Nc1cccn2c(=O)c(O)c(C(=O)NCc3ccc(F)cc3)nc12)c1ccccc1
- IC50 [3]: 0.018 µM

Compound: CCN(C(=O)CN1CCOCC1)c1cccn2c(=O)c(O)c(C(=O)NCc3ccc(F)cc3)nc12
- IC95 [1]: > 1 µM
- IC95 [2]: > 1 µM
- IC50 [3]: 0.023 µM
- Activity [4]: Non-toxic

Compound: CCNc1cccn2c(=O)c(O)c(C(=O)NCc3ccc(F)cc3)nc12
- IC95 [1]: 1.25 µM
- IC95 [2]: > 1 µM
- IC50 [3]: 0.036 µM
- Activity [4]: Non-toxic

Compound: CN(C)c1cccn2c(=O)c(O)c(C(=O)NCc3ccc(F)cc3)nc12
- IC50 [3]: 0.07 µM

Compound: CCCN(C(=O)C(=O)N(C)C)c1cccn2c(=O)c(O)c(C(=O)NCc3ccc(F)cc3)nc12
- IC95 [1]: 0.031 µM
- IC95 [2]: 0.5 µM
- IC50 [3]: 0.018 µM
- Activity [4]: Non-toxic

Compound: CC(C)N(C(=O)C(=O)N(C)C)c1cccn2c(=O)c(O)c(C(=O)NCc3ccc(F)cc3)nc12
- IC95 [1]: 0.062 µM
- IC95 [2]: > 1 µM
- IC50 [3]: 0.021 µM
- Activity [4]: Non-toxic

Compound: CCN(C(=O)CN(C)C)c1cccn2c(=O)c(O)c(C(=O)NCc3ccc(F)cc3)nc12
- IC95 [1]: > 1 µM
- IC95 [2]: > 1 µM
- IC50 [3]: 0.185 µM
- Activity [4]: Non-toxic

Compound: CCN(C(=O)c1nnc(C)o1)c1cccn2c(=O)c(O)c(C(=O)NCc3ccc(F)cc3)nc12
- IC95 [1]: 0.5 µM
- IC95 [2]: > 1 µM
- IC50 [3]: 0.05 µM
- Activity [4]: Non-toxic

Compound: CCN(C(=O)c1cscn1)c1cccn2c(=O)c(O)c(C(=O)NCc3ccc(F)cc3)nc12
- IC95 [1]: 0.25 µM
- IC95 [2]: > 1 µM
- IC50 [3]: 0.021 µM
- Activity [4]: Non-toxic

Compound: O=C(NCc1ccc(F)cc1)c1nc2ccccn2c(=O)c1O
- IC50 [3]: 0.022 µM

Compound: CCN(C(=O)C(=O)N(C)C)c1cccn2c(=O)c(O)c(C(=O)NCc3ccc(F)cc3)nc12
- IC95 [1]: 0.062 µM
- IC95 [2]: 0.25 µM
- IC50 [3]: 0.036 µM
- AUC [5]: 2900 nM·h
- half-life [6]: 4.5 h
- clearance [7]: 1.44 L/h/kg
- bioavailability [8]: 40%
- Activity [4]: Non-toxic

Compound: CCN(C(=O)C(=O)N1CCOCC1)c1cccn2c(=O)c(O)c(C(=O)NCc3ccc(F)cc3)nc12
- IC95 [1]: 0.031 µM
- IC95 [2]: 0.25 µM
- IC50 [3]: 0.025 µM
- Activity [4]: Non-toxic

Compound: Cc1cccn2c(=O)c(O)c(C(=O)NCc3ccc(F)cc3)nc12
- IC50 [3]: 0.009 µM

Compound: CCN(C(=O)c1ccno1)c1cccn2c(=O)c(O)c(C(=O)NCc3ccc(F)cc3)nc12
- IC95 [1]: 0.5 µM
- IC95 [2]: > 1 µM
- IC50 [3]: 0.018 µM
- Activity [4]: Non-toxic
